≈ marks a conversion by molar mass, not a printed value.
Key:
[1] = Half life of compound in human liver microsomes; format: ADME
[2] = Cytotoxicity against human MRC5 cells; format: cell-based
[3] = tested on: Human betaherpesvirus 5; assay: Antiviral activity against HCMV AD169 infected in human MRC5 cells by CPE assay; format: functional, organism-based; details: Human betaherpesvirus 5, AD169, MRC5
Procedure, shortened: (§1)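 MRC-5 fibroblasts were infected with HCMV and inhibition was read as protection from virus-induced cytopathic effect. EC50 is the half-maximal effect concentration, averaged over at least duplicate experiments, each run in triplicate.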

[4] = tested on: Human betaherpesvirus 5; assay: Antiviral activity against HCMV AD169 assessed as inhibition of viral infection in human MRC5 cells by RT-qPCR method; format: functional, organism-based; details: Human betaherpesvirus 5, AD169, MRC5
Procedure, shortened: (§2)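 Infected cells were treated with compound added at the same time as virus, so only a single cycle of viral replication is scored. Viral replication was read by RT-qPCR and EC50 was taken as the half-maximal effect concentration. Each value is at least the mean of duplicate experiments, each run in triplicate.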

[5] = Solubility of the compound at pH 6.8; format: physicochemical; details: buffer
[6] = molecular target: Cytochrome P450 2C9 (Homo sapiens, UniProt P11712); assay: Inhibition of CYP2C9 (unknown origin); format: ADME
Chain of Cytochrome P450 2C9 (P11712 whole entry): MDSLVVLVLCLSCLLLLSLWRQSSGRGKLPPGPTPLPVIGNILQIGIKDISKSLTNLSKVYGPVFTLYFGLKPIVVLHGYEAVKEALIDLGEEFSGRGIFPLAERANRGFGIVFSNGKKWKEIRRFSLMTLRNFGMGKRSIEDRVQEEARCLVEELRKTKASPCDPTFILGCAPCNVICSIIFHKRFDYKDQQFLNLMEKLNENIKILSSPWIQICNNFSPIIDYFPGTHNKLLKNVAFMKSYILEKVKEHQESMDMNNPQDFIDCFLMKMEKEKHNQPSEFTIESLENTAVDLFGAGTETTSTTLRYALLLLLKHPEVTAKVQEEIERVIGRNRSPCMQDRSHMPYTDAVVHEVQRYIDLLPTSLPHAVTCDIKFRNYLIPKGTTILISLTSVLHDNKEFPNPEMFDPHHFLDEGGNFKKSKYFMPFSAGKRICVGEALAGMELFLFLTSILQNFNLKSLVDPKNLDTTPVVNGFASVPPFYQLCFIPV

[7] = molecular target: Cytochrome P450 3A4 (Homo sapiens, UniProt P08684); assay: Inhibition of CYP3A4 (unknown origin); format: ADME
Chain of Cytochrome P450 3A4 (P08684 whole entry): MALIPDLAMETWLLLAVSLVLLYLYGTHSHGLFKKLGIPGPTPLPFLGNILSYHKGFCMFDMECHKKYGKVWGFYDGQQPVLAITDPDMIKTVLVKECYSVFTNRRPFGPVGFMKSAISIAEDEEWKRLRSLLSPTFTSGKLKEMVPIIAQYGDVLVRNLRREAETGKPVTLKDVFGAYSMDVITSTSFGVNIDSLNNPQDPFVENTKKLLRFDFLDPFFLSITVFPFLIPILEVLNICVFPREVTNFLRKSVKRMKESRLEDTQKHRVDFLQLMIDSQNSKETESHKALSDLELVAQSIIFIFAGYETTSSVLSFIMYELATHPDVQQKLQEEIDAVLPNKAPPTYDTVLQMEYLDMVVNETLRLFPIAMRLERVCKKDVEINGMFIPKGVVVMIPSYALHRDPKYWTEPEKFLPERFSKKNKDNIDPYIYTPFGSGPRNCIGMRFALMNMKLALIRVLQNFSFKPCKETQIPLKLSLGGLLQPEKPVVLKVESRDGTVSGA

[8] = tested on: Liver microsome; assay: Metabolic stability in human liver microsomes assessed as compound hydrolysis in absence of NADPH
[9] = tested on: Salmonella typhimurium; assay: Genotoxicity in Salmonella typhimurium by Ames test; format: toxicity, organism-based; details: salmonella enterica subsp. enterica serovar typhimurium
[10] = Oral bioavailability in rat; format: ADME, organism-based; details: in vivo
[11] = molecular target: Cytochrome P450 2D6 (Homo sapiens, UniProt P10635); assay: Inhibition of CYP2D6 (unknown origin); format: ADME
Chain of Cytochrome P450 2D6 (P10635 whole entry): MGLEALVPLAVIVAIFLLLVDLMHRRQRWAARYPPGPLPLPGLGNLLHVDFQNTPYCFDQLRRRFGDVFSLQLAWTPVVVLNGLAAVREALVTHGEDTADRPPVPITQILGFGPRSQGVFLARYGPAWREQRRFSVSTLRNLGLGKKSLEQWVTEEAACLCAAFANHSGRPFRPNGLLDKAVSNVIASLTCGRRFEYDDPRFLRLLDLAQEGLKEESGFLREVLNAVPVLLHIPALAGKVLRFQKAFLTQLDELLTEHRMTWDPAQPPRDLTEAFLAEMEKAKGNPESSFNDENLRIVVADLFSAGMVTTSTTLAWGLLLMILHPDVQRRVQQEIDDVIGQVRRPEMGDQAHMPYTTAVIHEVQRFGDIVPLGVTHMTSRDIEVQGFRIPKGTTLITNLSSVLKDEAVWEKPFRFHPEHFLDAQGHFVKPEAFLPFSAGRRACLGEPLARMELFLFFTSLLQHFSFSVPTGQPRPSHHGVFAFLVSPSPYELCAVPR

[12] = tested on: Human betaherpesvirus 5; assay: Antiviral activity against HCMV TB40 assessed as inhibition of viral infection in human MRC5 cells by RT-qPCR method; format: functional, organism-based; details: Human betaherpesvirus 5, TB40, MRC5; procedure, shortened: as §2
[13] = Volume of distribution at steady state in rat; format: ADME, organism-based; details: in vivo, read-out: Vdss
[14] = molecular target: T1, Cytochrome P450 2C8 (Homo sapiens, UniProt P10632); assay: Inhibition of CYP2C8 (unknown origin); format: ADME
T1 sequence (P10632 whole entry): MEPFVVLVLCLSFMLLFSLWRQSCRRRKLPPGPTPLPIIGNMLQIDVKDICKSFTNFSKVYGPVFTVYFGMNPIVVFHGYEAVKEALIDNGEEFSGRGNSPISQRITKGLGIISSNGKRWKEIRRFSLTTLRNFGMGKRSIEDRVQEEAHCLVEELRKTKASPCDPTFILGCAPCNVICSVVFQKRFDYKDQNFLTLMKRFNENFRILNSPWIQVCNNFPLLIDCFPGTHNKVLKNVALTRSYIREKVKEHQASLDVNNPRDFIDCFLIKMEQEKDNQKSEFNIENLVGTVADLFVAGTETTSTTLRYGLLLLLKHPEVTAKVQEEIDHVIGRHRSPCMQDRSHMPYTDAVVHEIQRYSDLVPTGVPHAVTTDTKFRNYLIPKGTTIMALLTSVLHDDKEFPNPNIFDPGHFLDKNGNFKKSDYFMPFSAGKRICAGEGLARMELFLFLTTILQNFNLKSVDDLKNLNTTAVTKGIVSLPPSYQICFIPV

[15] = tested on: Human betaherpesvirus 5; assay: Antiviral activity against HCMV VR1814 assessed as inhibition of viral infection in human ARPE19 cells by RT-qPCR method; format: functional, organism-based; details: Human betaherpesvirus 5, VR1814, ARPE-19; procedure, shortened: as §2
[16] = tested on: Human betaherpesvirus 5; assay: Antiviral activity against HCMV VR1814 infected in human ARPE19 cells after 72 hrs by cell-to-cell spread assay; format: functional, organism-based; details: Human betaherpesvirus 5, VR1814, ARPE-19, 72 h
Procedure, shortened: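 ARPE-19 cells were infected and replication ran for 24 h. Medium and free virus were then removed, and Cytogam neutralizing antibody plus fresh medium were added. After 48 h, allowing one full replication cycle, compounds were added. After a further 72 h, infected nuclei were stained with fluorescent anti-IE1 antibody and clusters imaged. IC50 came from dose-response curves, averaging at least duplicate experiments run in triplicate.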

[17] = tested on: Human betaherpesvirus 5; assay: Antiviral activity against HCMV TR assessed as inhibition of viral infection in human MRC5 cells by RT-qPCR method; format: functional, organism-based; details: Human betaherpesvirus 5, TR; procedure, shortened: as §2
[18] = Half life of compound in rat; format: ADME, organism-based; details: in vivo
[19] = tested on: Human betaherpesvirus 5; assay: Antiviral activity against HCMV VR1814 assessed as inhibition of viral infection in human MRC5 cells by RT-qPCR method; format: functional, organism-based; details: Human betaherpesvirus 5, VR1814, MRC5; procedure, shortened: as §2
[20] = Apparent permeability across apical to basolateral side in human Caco2 cells; format: ADME, cell-based; details: Caco-2
[21] = tested on: Human betaherpesvirus 5; assay: Antiviral activity against HCMV TR infected in human MRC5 cells by CPE assay; format: functional, organism-based; details: Human betaherpesvirus 5, TR; procedure, shortened: as §1

O=C(Nc1ccc(/N=C(\S)Nc2cc(C(F)(F)F)cc(C(F)(F)F)c2)cc1)c1csnn1 showed a half-life [1] of 1.83 h, a CC50 [2] of 36000 nM and an EC50 [3] of 250 nM.
CC(C)CC(O)(c1cccc(C(F)(F)F)c1)c1nc(-n2ccc(NC(=O)c3cscn3)cc2=O)c[nH]1 (stereo unspecified) gave an EC50 [4] of 28 nM, a solubility [5] of less than 0.1 µg/mL and a half-life [1] of 0.267 h. For the same molecule, the IC50 [6] was 150 nM and the IC50 [7] was greater than 30000 nM.
In the case of O=C(Nc1ccc2nc(NCc3cc(C(F)(F)F)cc(C(F)(F)F)c3)sc2c1)c1cscn1, the Stability [8] is reported as “Unstable”, the CC50 [2] is reported as greater than 57000 nM and the Activity [9] is reported as “Toxic”. For the same molecule, the EC50 [3] was 430 nM.
With O=C(Nc1ccc2nc(Cc3cc(C(F)(F)F)cc(C(F)(F)F)c3)[nH]c2c1)c1cscn1 the Stability [8] was “Stable”, the CC50 [2] was greater than 57000 nM and the Activity [9] was “Toxic”. The EC50 [3] was 2300 nM.
CC(O)(c1cccc(C(F)(F)F)c1)c1nc(-n2ccc(NC(=O)c3cscn3)cc2=O)c[nH]1 (stereo unspecified) showed an EC50 [4] of 540 nM, a solubility [5] of 76 µg/mL (≈ 160 µM) and a half-life [1] greater than 2 h. It also gave a bioavailability [10] of 72%, an IC50 [11] of 17000 nM and an EC50 [12] of 250 nM. It also gave a Vd [13] of 2.5 L, an IC50 [6] of 3000 nM and an IC50 [7] greater than 30000 nM. The IC50 [14] was 4700 nM, the EC50 [15] was 1700 nM and the EC50 [16] was 800 nM. For the same molecule, the EC50 [17] was 470 nM, the half-life [18] was 1.9 h and the EC50 [19] was 910 nM.
For O=C(Cc1ccc(NC(=O)c2cscn2)cn1)Nc1cc(C(F)(F)F)cc(C(F)(F)F)c1, the Stability [8] was “Stable”, the CC50 [2] was greater than 57000 nM and the Activity [9] was “Toxic”. It also gave an EC50 [3] of 540 nM.
In the case of CC(c1cccc(C(F)(F)F)c1)n1cnc(-n2ccc(NC(=O)c3cscn3)cc2=O)c1 (stereo unspecified), the EC50 [4] is reported as 2400 nM, the solubility [5] is reported as less than 0.1 µg/mL and the IC50 [6] is reported as 2100 nM. The IC50 [14] was 1700 nM.
For COc1cccc(C(=O)Nc2ccc(NC(=O)c3ccco3)cc2)c1, the EC50 [4] was 2500 nM, the solubility [5] was 1.9 µg/mL (≈ 5.65 µM) and the half-life [1] was 0.2 h. The CC50 [2] was greater than 82000 nM, the IC50 [11] was greater than 30000 nM and the Papp A→B [20] was 11 ×10⁻⁶ cm/s. The IC50 [7] was greater than 30000 nM, the EC50 [21] was 8200 nM and the EC50 [3] was 4000 nM.
Work on O=C(Nc1ccc(NC(=O)c2ccco2)cc1)c1cccnc1 yielded a CC50 [2] greater than 57000 nM and an EC50 [3] of 38000 nM.
In the case of COc1cccc(C(=O)Nc2ccc(NC(=O)c3ccco3)cc2)c1F, the CC50 [2] is reported as greater than 57000 nM and the EC50 [3] is reported as 8000 nM.
In the case of O=C(Nc1ccc(-c2c[nH]c(-c3cc(C(F)(F)F)cc(C(F)(F)F)c3)n2)cc1)c1cscn1, the Stability [8] is reported as “Unstable”, the CC50 [2] is reported as 7800 nM and the Activity [9] is reported as “Toxic”. It also gave an EC50 [3] of 130 nM.
COc1cccc(C(=O)Nc2ccc(NC(=O)c3cscn3)cc2)c1 showed a half-life [1] of 0.367 h, a CC50 [2] greater than 57000 nM and an EC50 [3] of 640 nM.
For O=C(Cc1ccc(NC(=O)c2cscn2)cc1)Nc1cc(C(F)(F)F)cc(C(F)(F)F)c1, the Stability [8] was “Unstable”, the CC50 [2] was 36000 nM and the Activity [9] was “Toxic”. It also gave an EC50 [3] of 130 nM.
COc1cccc(C(=O)Nc2ccc(NC(=O)c3csnn3)cc2)c1 gave a half-life [1] of 0.567 h, a CC50 [2] greater than 57000 nM and an EC50 [3] of 3000 nM.
For Cc1ccc(C(C)(O)c2nc(-n3ccc(NC(=O)c4cscn4)cc3=O)c[nH]2)cc1 (stereo unspecified), the EC50 [4] was 1900 nM, the solubility [5] was 16 µg/mL (≈ 38 µM) and the half-life [1] was 1.2 h. For the same molecule, the IC50 [6] was 14000 nM, the IC50 [7] was greater than 30000 nM and the IC50 [14] was 18000 nM.
In the case of O=C(Cc1ccc(NC(=O)c2cscn2)nc1)Nc1cc(C(F)(F)F)cc(C(F)(F)F)c1, the Stability [8] is reported as “Stable”, the CC50 [2] is reported as greater than 57000 nM and the Activity [9] is reported as “Toxic”. It also gave an EC50 [3] of 440 nM.
Work on O=C(Nc1ccc(NC(=O)c2ccco2)cc1)c1cccc(Cl)c1 yielded a half-life [1] of 0.233 h, a CC50 [2] greater than 57000 nM and an EC50 [3] of 1100 nM.
Work on O=C(Nc1ccc(NC(=O)c2ccco2)cc1)c1ccc(Cl)c(C(F)(F)F)c1 yielded a half-life [1] of 0.233 h, a CC50 [2] greater than 57000 nM and an EC50 [3] of 340 nM.
With O=C(Cc1cc(C(F)(F)F)cc(C(F)(F)F)c1)Nc1ccc(NC(=O)c2cscn2)cc1 the half-life [1] was 1.57 h, the Stability [8] was “Unstable” and the CC50 [2] was greater than 57000 nM. For the same molecule, the Activity [9] was “Toxic” and the EC50 [3] was 220 nM.
With O=C(Cn1ccc(NC(=O)c2cscn2)cc1=O)Nc1cc(C(F)(F)F)cc(C(F)(F)F)c1 the Stability [8] was “Stable”, the CC50 [2] was 28000 nM and the Activity [9] was “Non-toxic”. The EC50 [3] was 440 nM.
In the case of O=C(Nc1ccn(-c2c[nH]c(C(O)c3cccc(C(F)(F)F)c3)n2)c(=O)c1)c1cscn1 (stereo unspecified), the EC50 [4] is reported as 470 nM, the half-life [1] is reported as greater than 2 h and the IC50 [6] is reported as 7300 nM. For the same molecule, the IC50 [7] was greater than 30000 nM and the IC50 [14] was 4300 nM.
O=C(Nc1ccn(-c2cn(Cc3cccc(C(F)(F)F)c3)cn2)c(=O)c1)c1cscn1 gave an EC50 [4] greater than 5800 nM, a solubility [5] of less than 0.16 µg/mL and a half-life [1] greater than 2 h. For the same molecule, the IC50 [6] was 2100 nM and the IC50 [7] was 1900 nM.
For O=C(Cc1cc(C(F)(F)F)cc(C(F)(F)F)c1)Nc1ccc2nc(NC(=O)c3cscn3)sc2c1, the Stability [8] was “Stable”, the CC50 [2] was greater than 57000 nM and the Activity [9] was “Toxic”. For the same molecule, the EC50 [3] was 250 nM.
Molecule CC(C)OC(c1cccc(C(F)(F)F)c1)c1nc(-n2ccc(NC(=O)c3cscn3)cc2=O)c[nH]1 (stereo unspecified) has an EC50 [4] of 110 nM, a solubility [5] of less than 0.1 µg/mL and a half-life [1] greater than 2 h. For the same molecule, the IC50 [6] was 1400 nM, the IC50 [7] was greater than 30000 nM and the IC50 [14] was 180 nM.
COc1cccc(C(=O)Nc2ccc(NC(=O)c3cncnc3)cc2)c1 gave a CC50 [2] greater than 57000 nM and an EC50 [3] greater than 57000 nM.
For CC(c1cccc(C(F)(F)F)c1)c1nc(-n2ccc(NC(=O)c3cscn3)cc2=O)c[nH]1 (stereo unspecified), the EC50 [4] was 150 nM, the solubility [5] was less than 0.1 µg/mL and the half-life [1] was greater than 2 h. For the same molecule, the IC50 [6] was 31 nM and the IC50 [7] was greater than 30000 nM.
Molecule COc1cccc(C(=O)Nc2ccc(NC(=O)c3cocn3)cc2)c1 has a half-life [1] of 1.63 h, a CC50 [2] greater than 57000 nM and an EC50 [3] of 4400 nM.
In the case of Cc1cccc(C(C)(O)c2nc(-n3ccc(NC(=O)c4cscn4)cc3=O)c[nH]2)c1 (stereo unspecified), the EC50 [4] is reported as 3600 nM, the solubility [5] is reported as 63 µg/mL (≈ 149 µM) and the IC50 [6] is reported as 13000 nM. For the same molecule, the IC50 [7] was greater than 30000 nM and the IC50 [14] was 21000 nM.
